Test results taken from publication PMC5563391 (Investigational new drugs, 2015).

Test: Phase 1 pharmacokinetics of ilorasertib in plasma
Assay type: in vivo, human
Details: for AUC(0-t) / Cmax / Tmax / half-life / AUC(0-inf): human, plasma; for half-life: t1/2, arm D
Outline: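 Arm A patients took oral test compound once weekly, in the morning, on days 1, 8 and 15 of 28-day cycles, at 10–690 mg. Plasma was sampled intensively up to 72 h after dosing on days 1 and 15. Noncompartmental analysis gave Cmax, Tmax, t½, AUCt and AUC∞, plus dose-normalized values. Results are summarized by dose level as mean ± SD, with individual values where N=1.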

[1] = arm A, oral once weekly, first dose, 10 mg, N=3, mean ± SD
[2] = arm A, oral once weekly, first dose, 20 mg, N=1
[3] = arm A, oral once weekly, first dose, 40 mg, N=1
[4] = arm A, oral once weekly, first dose, 80 mg, N=2, mean ± SD
[5] = arm A, oral once weekly, first dose, 160 mg, N=3, mean ± SD
[6] = arm A, oral once weekly, first dose, 240 mg, N=5, mean ± SD
[7] = arm A, oral once weekly, first dose, 340 mg, N=3, mean ± SD
[8] = arm A, oral once weekly, first dose, 440 mg, N=4, mean ± SD
[9] = arm A, oral once weekly, first dose, 540 mg, N=3, mean ± SD
[10] = arm A, oral once weekly, first dose, 640 mg, N=6, mean ± SD
[11] = arm A, oral once weekly, first dose, 690 mg, N=1
[12] = arm A, oral once weekly, first dose, all doses, N=32, mean ± SD
[13] = iv, 32 mg, arm D, IV infusion, 32 mg, day 1, N=4, mean ± SD
[14] = iv, 32 mg, arm D, IV infusion, 32 mg, day 15, N=3, mean ± SD
[15] = po, 40 mg, arm A, oral once weekly, first dose, N=1

Compound: Nc1ncc(-c2cnn(CCO)c2)c2scc(-c3ccc(NC(=O)Nc4cccc(F)c4)cc3)c12 [Ilorasertib]
- coefficient of variation for dose-normalized Cmax (arm A, oral): approximately 66%
- AUC0–24/D (dose-normalized AUC0–24) [1]: 65.8 ± 35.0 ng·h/mL/mg
- AUC∞/D (dose-normalized AUC∞) [1]: 70.9 ± 37.9 ng·h/mL/mg
- Cmax/D (dose-normalized Cmax) [1]: 3.74 ± 1.56 ng/mL/mg
- AUC0–24/D (dose-normalized AUC0–24) [2]: 27.2 ng·h/mL/mg
- AUC∞/D (dose-normalized AUC∞) [2]: 28.5 ng·h/mL/mg
- Cmax/D (dose-normalized Cmax) [2]: 2.98 ng/mL/mg
- AUC0–24/D (dose-normalized AUC0–24) [3]: 43.9 ng·h/mL/mg
- AUC∞/D (dose-normalized AUC∞) [3]: 45.8 ng·h/mL/mg
- Cmax/D (dose-normalized Cmax) [3]: 4.95 ng/mL/mg
- AUC0–24/D (dose-normalized AUC0–24) [4]: 15.2 ± 5.10 ng·h/mL/mg
- AUC∞/D (dose-normalized AUC∞) [4]: 15.7 ± 5.18 ng·h/mL/mg
- Cmax/D (dose-normalized Cmax) [4]: 1.44 ± 4.90 ng/mL/mg
- AUC0–24/D (dose-normalized AUC0–24) [5]: 19.4 ± 8.86 ng·h/mL/mg
- AUC∞/D (dose-normalized AUC∞) [5]: 20.2 ± 9.28 ng·h/mL/mg
- Cmax/D (dose-normalized Cmax) [5]: 1.86 ± 0.98 ng/mL/mg
- AUC0–24/D (dose-normalized AUC0–24) [6]: 16.6 ± 12.4 ng·h/mL/mg
- AUC∞/D (dose-normalized AUC∞) [6]: 17.5 ± 13.5 ng·h/mL/mg
- Cmax/D (dose-normalized Cmax) [6]: 1.22 ± 0.59 ng/mL/mg
- AUC0–24/D (dose-normalized AUC0–24) [7]: 16.9 ± 2.56 ng·h/mL/mg
- AUC∞/D (dose-normalized AUC∞) [7]: 17.7 ± 2.09 ng·h/mL/mg
- Cmax/D (dose-normalized Cmax) [7]: 1.74 ± 1.0 ng/mL/mg
- AUC0–24/D (dose-normalized AUC0–24) [8]: 30.7 ± 17.1 ng·h/mL/mg
- AUC∞/D (dose-normalized AUC∞) [8]: 32.1 ± 18.0 ng·h/mL/mg
- Cmax/D (dose-normalized Cmax) [8]: 2.88 ± 1.89 ng/mL/mg
- AUC0–24/D (dose-normalized AUC0–24) [9]: 10.7 ± 2.0 ng·h/mL/mg
- AUC∞/D (dose-normalized AUC∞) [9]: 11.1 ± 2.28 ng·h/mL/mg
- Cmax/D (dose-normalized Cmax) [9]: 0.964 ± 0.183 ng/mL/mg
- AUC0–24/D (dose-normalized AUC0–24) [10]: 30.7 ± 23.1 ng·h/mL/mg
- AUC∞/D (dose-normalized AUC∞) [10]: 31.7 ± 23.4 ng·h/mL/mg
- Cmax/D (dose-normalized Cmax) [10]: 2.42 ± 1.57 ng/mL/mg
- AUC0–24/D (dose-normalized AUC0–24) [11]: 11.7 ng·h/mL/mg
- AUC∞/D (dose-normalized AUC∞) [11]: 12.3 ng·h/mL/mg
- Cmax/D (dose-normalized Cmax) [11]: 1.22 ng/mL/mg
- AUC0–24/D (dose-normalized AUC0–24) [12]: 26.3 ± 21.3 ng·h/mL/mg
- AUC∞/D (dose-normalized AUC∞) [12]: 27.6 ± 22.7 ng·h/mL/mg
- Cmax/D (dose-normalized Cmax) [12]: 2.16 ± 1.43 ng/mL/mg
- accumulation of study drug (arm B, between days 1 and 15, multiple doses): no apparent accumulation
- pharmacokinetic interaction between ilorasertib and azacitidine (arm C, oral ilorasertib with azacitidine): no apparent pharmacokinetic drug-drug interaction
- time of peak plasma concentrations (arm D, IV dosing): end of the 4-hour infusion
- AUC(0-t) (iv, 32 mg, AUC0–24, arm D, IV infusion, 32 mg, day 1, N=4, mean ± SD): 4980 ± 3900 ng·h/mL
- AUC(0-t) (iv, 32 mg, AUC0–24, arm D, IV infusion, 32 mg, day 15, N=3, mean ± SD): 8220 ± 9110 ng·h/mL
- Cmax [13]: 587 ± 360 ng/mL
- Cmax [14]: 414 ± 140 ng/mL
- Tmax [13]: 4.1 ± 0.3 h
- Tmax [14]: 3.9 h
- half-life (iv, 32 mg, IV infusion, 32 mg, day 1, N=4): 6.2 ± 5.1 h
- half-life (iv, 32 mg, IV infusion, 32 mg, day 15, N=3): 5.8 ± 20.6 h
- AUC(0-inf) (po, 10 mg): 710 ± 380 ng·h/mL
- AUC(0-t) (po, 10 mg, AUC0–24, arm A, oral once weekly, first dose, N=3, mean ± SD): 660 ± 350 ng·h/mL
- AUC(0-inf) (po, 20 mg): 570 ng·h/mL
- Cmax (po, 20 mg, arm A, oral once weekly, first dose, N=1): 60 ng/mL
- AUC(0-inf) (po, 40 mg): 1830 ng·h/mL
- Cmax [15]: 198 ng/mL
- Tmax [15]: 3 h
- AUC(0-inf) (po, 80 mg): 1260 ± 410 ng·h/mL
- AUC(0-t) (po, 80 mg): 1220 ± 410 ng·h/mL
- AUC(0-inf) (po, 160 mg): 3240 ± 1490 ng·h/mL
- AUC(0-inf) (po, 240 mg): 4190 ± 3230 ng·h/mL
- AUC(0-t) (po, 320 mg, AUC0–24, arm B, oral twice weekly, 320 mg, day 1, N=6, mean ± SD): 29700 ± 19000 ng·h/mL
- AUC(0-t) (po, 320 mg, AUC0–24, arm B, oral twice weekly, 320 mg, day 15, N=4, mean ± SD): 30700 ± 15000 ng·h/mL
- AUC(0-inf) (po, 340 mg): 6010 ± 710 ng·h/mL
- AUC(0-inf) (po, 440 mg): 14100 ± 7940 ng·h/mL
